Screens as filed in PubChem.
KCC2 mod – modulators of human KCC2 chloride dependent transport. KCC2 cells, thallium flux FluoZin-2 fluorescence. B-score of Tl+ flux slope (higher = more flux/activation; lower = inhibition) at 10 µM. 190,000 compounds, 2.2% hits. AID 1456;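 active means thallium flux slope and its plate-corrected score both differing from the plate sample mean at a set confidence after two filtering rounds, in either direction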;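 further: slope of fluorescence scaled to starting intensity during 10 to 20 s after thallium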
KCNK3 block – human KCNK3 channel inhibition, primary screen; AID 602410; CHO-KCNK3 thallium flux, FluxOR fluorescence; stronger effect = lower value; O14649; 340,000 compounds, 0.84% hits; B-score at 10 µM;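 active means B-score under library mean minus 4 SD, starting fluorescence ratio at most library mean plus 5 SD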;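 further: more negative B-score means stronger inhibition of thallium flux through KCNK3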
hERG protect – hERG (human) protection from proarrhythmic block; Q12809; CHO-hERG, FluxOR thallium flux, dofetilide IC70 present; activation (rescue from dofetilide block), less the hit threshold, % at 10 µM; 310,000 compounds, 0.51% hits;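 active means activation above the mean of controls blocked by dofetilide plus 5 SD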;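 further: thallium influx through hERG after potassium depolarization seen as dye fluorescence rise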
KCNK9 inh – human KCNK9 channel inhibition. 310,000 compounds, 1.2% hits. HEK293 KCNK9, FluxOR thallium flux fluorescence; stronger effect = lower value. Q9NPC2. B-score at 10 µM;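 active means ratio B-score over 3 SD below the library mean, with starting fluorescence within 5 SD of its mean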;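 further: negative B-score means less thallium flux so channel inhibition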
KCNQ1 act – potentiates or activates the human KCNQ1 potassium channel | CHO-K1 KCNQ1, thallium flux FluxOR fluorescence; stronger effect = higher value | B-score at 10 µM | 310,000 compounds, 0.35% hits | AID 2648;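 active means fluorescence ratio B-score, a plate-corrected score, at least three library SD, with initial intensity B-score within 5 SD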
Target sequence (P51787 whole entry, looked up): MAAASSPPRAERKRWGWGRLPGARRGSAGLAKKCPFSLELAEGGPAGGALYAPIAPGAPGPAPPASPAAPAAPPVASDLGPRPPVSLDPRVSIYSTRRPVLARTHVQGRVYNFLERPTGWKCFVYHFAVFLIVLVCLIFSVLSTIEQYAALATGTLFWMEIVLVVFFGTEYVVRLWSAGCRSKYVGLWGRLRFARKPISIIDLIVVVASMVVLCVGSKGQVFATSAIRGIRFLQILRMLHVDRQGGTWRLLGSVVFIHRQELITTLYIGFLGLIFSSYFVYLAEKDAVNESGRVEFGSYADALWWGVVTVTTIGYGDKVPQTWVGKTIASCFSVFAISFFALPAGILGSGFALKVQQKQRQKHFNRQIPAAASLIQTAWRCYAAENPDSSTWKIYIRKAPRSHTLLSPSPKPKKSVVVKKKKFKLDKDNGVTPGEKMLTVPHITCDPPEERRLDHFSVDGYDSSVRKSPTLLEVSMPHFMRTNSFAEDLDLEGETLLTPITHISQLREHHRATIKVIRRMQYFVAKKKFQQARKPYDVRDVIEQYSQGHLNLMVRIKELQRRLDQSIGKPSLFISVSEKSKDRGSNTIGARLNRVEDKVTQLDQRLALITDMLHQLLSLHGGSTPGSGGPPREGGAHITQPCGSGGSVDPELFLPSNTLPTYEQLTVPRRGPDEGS
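Material: CHO-K1 cells stably expressing KCNQ1. Medium: assay buffer for compound exposure, DMSO matched across wells. Reagent: K+/Tl+ depolarizing stimulus. Compound dosing: single-concentration screen. Times: 37 °C overnight plating, 90-min dark dye load, 20-min compound pretreatment. Technique: FluxOR Tl+ flux fluorescence.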
KCNQ1 inh – inhibitors of human KCNQ1 potassium channel; P51787; CHO-K1 KCNQ1, FluxOR thallium flux fluorescence; stronger effect = higher value; B-score at 10 µM; 310,000 compounds, 1.3% hits;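 active means compounds whose thallium flux B-score, printed positive for inhibition, exceeds three library SD while starting fluorescence stays within three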;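 further: channel opened by potassium depolarization with thallium stimulus after 20 min compound exposure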
* = called active by the depositor; i = inactive; / = no result shown. An excerpt weighted towards active compounds, which were near 4.1% of everything screened.

SMILES	KCC2 mod	KCNK3 block	hERG protect	KCNK9 inh	KCNQ1 act	KCNQ1 inh
Cc1sc2nc(CN3CCOCC3)[nH]c(=S)c2c1C	73*	i	52*	i	43*	i
CCN(CC)S(=O)(=O)c1ccc(N2CCN(C)CC2)c(NC(=O)CN2C(=O)NC3(CCCCC3)C2=O)c1	/	i	/	/	/	/
COc1ccccc1C(=O)Nc1cccc(NC(C)=O)c1	-1.1	i	-8	i	i	i
Cn1c(/C(C#N)=C(\O)CN2CCN(Cc3ccccc3)CC2)nc2ccccc21	-6.1*	i	-6	i	i	i
CCCCS(=O)(=O)N1CCC(C(=O)Oc2ccc(Cl)cc2)CC1	/	i	0	i	i	i
CCC(=O)NC(=S)NNC(=O)c1ccc(OC)cc1	1	i	-7	-7.2*	i	i
Cc1cc(C)nc(Sc2c(C)n[nH]c2C)n1	1.4	i	5.1*	i	i	i
CCc1ccc(/C=C2\Oc3c(ccc(O)c3CN3CCN(CCO)CC3)C2=O)cc1	-0.95	i	-29	i	i	11*
Cc1cc(N2CCCC2)ccc1NC(=O)COc1cccc(C(F)(F)F)c1	/	i	-7	i	i	i
Cc1ccccc1-c1cc(C(=O)Nc2sc(C(=O)OC(C)C)c(C)c2C#N)c2ccccc2n1	-0.77	i	-7	i	i	10*
O=C(NCc1ccccc1C(F)(F)F)C1CC(c2cc(C(F)(F)F)cc(C(F)(F)F)c2)=NO1 (stereo not given)	0.014	i	-6	i	i	6*
COc1cc(Cl)c(C)cc1NC(=O)c1ccccc1-n1cnnn1	/	i	/	/	/	/
CCn1c(=O)c(CCC(=O)NCCN2CCOCC2)c(C)c2c(C)nn(-c3ccccc3)c21	/	i	-10	i	i	i
CCOC(=O)c1n[nH]n2c1nc(=S)c1ccccc12	/	i	23*	i	34*	i
CN(CC(=O)Nc1ccccc1Cl)CC(=O)Nc1c(F)cccc1F	0.046	i	5.2*	i	i	i
CC(C)c1ccc(C2C3=C(CC(C)(C)CC3=O)NC3=C2C(=O)c2ccccc23)cc1 (stereo not given)	-0.44	i	-7	i	i	11*
COc1ccccc1NC(=O)N1CCN(c2ccc3nnc(-c4ccc(F)cc4)n3n2)CC1	-2.5	i	-12	i	i	i
Cc1onc(-c2ccccc2Cl)c1C(=O)Nc1nnc(-c2cccc([N+](=O)[O-])c2)s1	/	i	-17	i	i	11*
COc1ccc(CCn2c(C)nc3c(c(=O)c4ccccc4n3C)c2=O)cc1	-1.3	i	-3	i	i	i
Cc1ccc(C(NC(=O)c2cccc(S(=O)(=O)N3CCN(C)CC3)c2)c2ccccc2)cc1 (stereo not given)	/	i	/	/	/	/
COc1ccc(C)cc1NC(=O)C(=O)NNC(=O)c1ccco1	21*	i	34*	i	29*	i
CCC(=O)Oc1ccc(NC(=O)c2ccco2)cc1	0.24	i	-11	i	i	i
O=C(NC(=S)Nc1ccccc1)c1cc(-c2ccccc2)nc2ccccc12	18*	i	4	i	33*	i
CCc1nc(SCC(=O)Nc2nnc(CC)s2)c2c(C)c(C)sc2n1	/	i	-1	i	i	i
CN(C)S(=O)(=O)c1cccc(C(=O)Nc2ccccc2)c1	-0.7	i	-2	i	i	i
SMILES	KCC2 mod	KCNK3 block	hERG protect	KCNK9 inh	KCNQ1 act	KCNQ1 inh
CC(C)(C)OC(=O)N1CCC(C(=O)Nc2cccc(C(=O)N3CCCCC3)c2)CC1	/	i	/	/	/	/
Cc1cc(C(=O)NC2CC(C)(C)Cc3c2cnn3-c2ccc(F)cc2)no1 (stereo not given)	/	i	-13	i	i	i
Cc1nc(N2CCN(C(=O)c3ccco3)CC2)c(C#N)c2c1CCCC2	/	i	-4	i	i	i
Cc1ccnn1-c1ccc(C(=O)NCc2ccccc2CN2CCOCC2)cc1	/	i	/	/	/	/
C/C(=N/N=C(\C)c1ccccc1O)c1ccccc1O	/	i	-8	i	i	i
CCCN(CC(=O)Nc1ccccc1C)C(=O)c1ccc(COc2ccccc2)cc1	/	i	-16	i	i	i
O=c1/c(=C\c2cc([N+](=O)[O-])cc([N+](=O)[O-])c2O)sc2nc3ccccc3n12	-3.3*	i	/	/	/	/
CCOc1ccccc1NC(=O)CN1CCC(C(=O)c2ccc(F)cc2)CC1	/	i	-5	-7.1*	i	i
Cc1ccc(C)n1-c1ccc(C(=O)N2CCC(C(N)=O)CC2)cc1	-0.21	i	7.2*	i	i	i
O=C(NCc1cccc(F)c1)C1CCC(=O)N(CC2CCCCC2)C1 (stereo not given)	/	i	-6	i	i	i
CC(C)(O)[C@H](O)Cc1cc2ccc(=O)oc2cc1O[C@@H]1O[C@H](CO)[C@@H](O)[C@H](O)[C@H]1O	/	i	/	/	/	/
Cn1nc(-c2ccccc2)c(CSc2ccccc2)c1Cl	-0.15	i	-7	-7.3*	i	i
CCCOc1ccc(-c2nc(OC)c3ccccc3n2)cc1	0.47	i	-3	-6.6*	i	i
Cn1cccc1/C=N/n1c(-c2ccccc2)n[nH]c1=S	1.7	i	-3	i	i	i
COc1ccc2c(c1)c(/C=C/c1cc[n+](C)cc1)cn2C	/	i	-25	-8*	i	i
CCn1c(SCC(=O)Nc2nc3ccc(C)cc3s2)nc2c(c1=O)SC(C)C2 (stereo not given)	-2	-11*	-9	i	i	i
Cc1ccccc1N=Nc1c(C)[nH]n(C(N)=S)c1=O	11*	i	-6	i	i	i
COc1cc(N)c(C(=O)c2nccc3cc(OC)c(OC)cc23)cc1OC	/	i	-8	i	i	i
COc1ccc(C=NNC(=O)c2ccccc2OCc2ccc(F)cc2)c(OC)c1	/	-9.9*	/	/	/	/
COc1ccc(/C=N/Nc2cc(C)nc3c(C)cccc23)cc1	/	i	-26	i	i	6*
CC1C/C(=C/c2cccs2)C(=O)/C(=C/c2cccs2)C1 (stereo not given)	0.25	i	-16	-7.4*	i	i
O=[N+]([O-])c1ccc(N=Nc2c(Cl)cc(O)cc2Cl)cc1	7.5*	i	-23	i	i	8*
CC(=O)c1c(C)[nH]c(C(=O)OCC(=O)Nc2ccc(C)cc2[N+](=O)[O-])c1C	-0.7	i	-10	i	i	6*
CC1CCN(c2nc(Cl)nc(Nc3ccc([N+](=O)[O-])cc3)n2)CC1	-0.3	i	-5	i	i	8*
